Among the data in ChEMBL document CHEMBL5053518, “1,5,6,7-Tetrahydro-4H-indazol-4-ones as human neutrophil elastase (HNE) inhibitors” (Bioorg Med Chem Lett, 2021) are inhibition, half-life and t1/2 values, retold here.

Data set [1] addresses T1, Neutrophil elastase (Homo sapiens) (UniProt P08246).
T1 sequence (whole entry): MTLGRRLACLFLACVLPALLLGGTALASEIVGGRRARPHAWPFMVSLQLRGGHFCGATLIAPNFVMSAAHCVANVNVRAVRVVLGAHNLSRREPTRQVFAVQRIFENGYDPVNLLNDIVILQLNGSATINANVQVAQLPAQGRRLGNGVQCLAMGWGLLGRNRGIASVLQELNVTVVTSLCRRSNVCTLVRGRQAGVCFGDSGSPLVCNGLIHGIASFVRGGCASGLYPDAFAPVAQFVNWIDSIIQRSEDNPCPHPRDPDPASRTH
Put plainly: Inhibition of human neutrophil elastase at 50 uM. In a few lines: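 Human neutrophil elastase inhibition was tested up to a highest concentration of 50 μM. Active compounds were given as Ki values, reported as mean ± SD of three independent experiments.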

Data set [2] is described as follows: Stability in aqueous buffer assessed as half life. Particulars: for half-life: aqueous buffer; for t1/2: buffer. The data set is classed as physicochemical.

SMILES strings stand for the structures. The source made the active and inactive calls. The calls are words filed in the database; no cut-off is given here.

On to `O=C(NC1CCCc2c1cnn2-c1ccccc1)C1CC1` (stereo not given), for which the inhibition result in data set [1] was “inactive”.

Turning to `O=C1CCCc2c1cnn2-c1cccc(C(F)(F)F)c1`, the inhibition result in data set [1] is “inactive”.

One may read the half-life as the time in which the quantity being followed falls by half. For `O=C1c2cnn(C(=O)C3CC3)c2CCC1Br` (stereo not given), the half-life in data set [2] was 0.645 h.

In the case of `CC(C)(C)OC(=O)N1CCN(C(=O)Cn2ncc3c2CCCC3=O)CC1`, the inhibition entry in data set [1] was “inactive”.

With `O=C1c2cn(CC(=O)N3CCN(c4ccccc4)CC3)nc2CCC1Br` (stereo not given), the inhibition entry in data set [1] was “inactive”.

As for `O=C1CCCc2nn(CC(=O)N3CCNCC3)cc21`, the inhibition result in data set [1] is “inactive”.

For `O=C1c2cn(C(=O)C3CC3)nc2CCC1Br` (stereo not given), the t1/2 in data set [2] is 1.9123 h.

Turning to `O=C1CCCc2nn(Cc3ccccc3)cc21`, the inhibition entry in data set [1] was “inactive”.

In the case of `O=C(C1CC1)n1cc2c(n1)CCC(Br)(Br)C2=O`, the half-life in data set [2] is 3.91 h.

Regarding `Cc1cccc(C(=O)n2ncc3c2CCCC3=O)c1`, in data set [2], the t1/2 turned out to be 1.64 h.

Turning to `O=C1CCCc2nn(Cc3cccc(C(F)(F)F)c3)cc21`, the inhibition result in data set [1] was “inactive”.

Turning to `O=C1CCCc2c1cnn2Cc1ccccc1`, the inhibition result in data set [1] is “inactive”.

For `O=C1CCCc2nn(-c3cccc(C(F)(F)F)c3)cc21`, the inhibition entry in data set [1] was “inactive”.

Turning to `O=C1CCCc2c1cnn2Cc1cccc(C(F)(F)F)c1`, the inhibition result in data set [1] is “inactive”.

As to `O=C1c2cnn(CC(=O)N3CCN(c4ccccc4)CC3)c2CCC1Br` (stereo not given), the inhibition result in data set [1] was “inactive”.

As for `O=C(C1CC1)n1ncc2c1CCC(Br)(Br)C2=O`, the t1/2 in data set [2] was determined as 0.952 h.

Turning to `CC(C)(C)OC(=O)N1CCN(C(=O)Cn2cc3c(n2)CCCC3=O)CC1`, the inhibition entry in data set [1] was “inactive”.

In the case of `CC(C)(C)OC(=O)n1cc2c(n1)CCC(Br)C2=O` (stereo not given), in data set [1], the inhibition result was “inactive”.

Regarding `O=C(C1CC1)N(C(=O)C1CC1)C1CCCc2c1cnn2-c1ccccc1` (stereo not given), the inhibition result in data set [1] was “inactive”.

As for `Cc1cccc(C(=O)NC2CCCc3c2cnn3-c2ccccc2)c1` (stereo not given), the inhibition result in data set [1] was “inactive”.
